Source: ChEMBL document CHEMBL1667802, “1H-imidazo[4,5-c]pyridine-4-carbonitrile as cathepsin S inhibitors: separation of desired cellular activity from undesired tissue accumulation through optimization of basic nitrogen pka” (Bioorg Med Chem Lett, 2011)

What was measured:
[1] = Stability in C57 mouse liver microsome; type: ADME; conditions: microsomes
Liver microsomes [2] = test: Stability in human liver microsome; type: ADME
Procathepsin L = Procathepsin L (Homo sapiens, UniProt P07711); test: Inhibition of human cathepsin L
Cathepsin L2 = molecular target: T1, Cathepsin L2 (Homo sapiens, UniProt O60911); test: Inhibition of human cathepsin V
T1 sequence (O60911 whole entry): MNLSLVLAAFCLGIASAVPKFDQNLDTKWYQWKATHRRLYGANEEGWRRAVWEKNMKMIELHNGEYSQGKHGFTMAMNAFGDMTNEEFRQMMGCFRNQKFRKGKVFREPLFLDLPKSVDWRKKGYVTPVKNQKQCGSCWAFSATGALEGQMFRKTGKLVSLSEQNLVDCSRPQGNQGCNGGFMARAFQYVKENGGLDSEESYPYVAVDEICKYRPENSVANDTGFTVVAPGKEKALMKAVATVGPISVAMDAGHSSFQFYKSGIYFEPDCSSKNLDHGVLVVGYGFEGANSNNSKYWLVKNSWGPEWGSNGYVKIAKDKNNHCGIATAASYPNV

Liver microsomes [3] = test: Stability in Sprague-Dawley rat liver microsome; type: ADME
Cathepsin B = Cathepsin B (Homo sapiens, UniProt P07858); test: Inhibition of human cathepsin B
[4] = Drug level in C57BI/6 mouse plasma at 30 mg/kg, po after 4 hrs; type: ADME, organism-based; set-up: dose 30 mg/kg, route oral
[5] = Drug level in C57BI/6 mouse spleen at 30 mg/kg, po after 4 hrs; type: ADME, organism-based; set-up: dose 30 mg/kg, route oral; conditions: read-out: Drug uptake
[6] = Ratio of drug level in spleen to plasma in C57BI/6 mouse at 30 mg/kg, po after 4 hrs; type: ADME, organism-based; set-up: dose 30 mg/kg, route oral
Outline: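 Male or female unspecified 18–25 g C57Bl/6 mice received the HCl salt at 30 mg/kg by oral gavage in 0.5% gelatin, 5% mannitol in water. Blood and spleen were collected after dosing and total compound levels measured. The spleen/plasma ratio was taken from total spleen and total plasma concentrations (nM).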

Plasma = test: Drug level in C57BI/6 mouse plasma at 30 mg/kg, po; type: ADME, organism-based; set-up: dose 30 mg/kg, route oral; conditions: in vivo
[7] = Ratio of drug level in spleen to plasma in C57BI/6 mouse at 30 mg/kg, po; type: ADME, organism-based; set-up: dose 30 mg/kg, route oral
Outline: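 HCl salt given by oral gavage at 30 mg/kg in 0.5% gelatin, 5% mannitol in water to C57Bl/6 mice of 18–25 g. Blood and spleen collected 2 h after dosing and total compound level measured in each. Ratio taken as total spleen over total plasma concentration.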

Spleen = test: Drug level in C57BI/6 mouse spleen at 30 mg/kg, po; type: ADME, organism-based; set-up: dose 30 mg/kg, route oral; conditions: in vivo, read-out: Drug uptake
Cathepsin S [8] = molecular target: T2, Cathepsin S (Homo sapiens, UniProt P25774); test: Inhibition of cathepsin S in human JY cells assessed as accumulation of lip10 by Western blot analysis; type: cell-based
Cathepsin S [9] = molecular target: T2, Cathepsin S; test: Inhibition of human cathepsin S
Cathepsin K = molecular target: T3, Cathepsin K (Homo sapiens, UniProt P43235); test: Inhibition of human cathepsin K
T3 sequence (P43235 whole entry): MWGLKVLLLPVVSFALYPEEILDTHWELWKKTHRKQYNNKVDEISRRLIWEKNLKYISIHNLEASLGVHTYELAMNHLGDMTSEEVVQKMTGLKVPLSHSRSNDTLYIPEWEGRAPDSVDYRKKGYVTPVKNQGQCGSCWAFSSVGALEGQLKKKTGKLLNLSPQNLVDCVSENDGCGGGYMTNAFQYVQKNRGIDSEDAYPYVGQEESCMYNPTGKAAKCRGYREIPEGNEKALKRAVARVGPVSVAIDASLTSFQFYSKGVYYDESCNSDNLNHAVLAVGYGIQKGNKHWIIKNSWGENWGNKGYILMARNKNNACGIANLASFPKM

[10] = Oral bioavailability in C57 mouse at 2 mg/kg, iv or 10 mg/kg, po; type: ADME, organism-based; conditions: in vivo
Outline: (§1)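 Pharmacokinetics in male C57 mice, Sprague Dawley rats and Cynomolgus monkeys. Dosing was 2 mg/kg iv and 10 mg/kg po, with oral vehicle gelatin/mannitol. Parameters reported are clearance, Vss, Cmax and oral bioavailability (F %).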

[11] = Cmax in Sprague-Dawley rat at 2 mg/kg, iv or 10 mg/kg, po; type: ADME, organism-based; conditions: in vivo; outline: as §1
[12] = Dissociation constant, pKa of the compound; type: physicochemical
[13] = Clearance in C57 mouse at 2 mg/kg, iv or 10 mg/kg, po; type: ADME, organism-based; conditions: in vivo; outline: as §1
[14] = Volume of distribution at steady state in C57 mouse at 2 mg/kg, iv or 10 mg/kg, po; type: ADME, organism-based; conditions: in vivo, read-out: Vdss; outline: as §1
[15] = Oral bioavailability in Sprague-Dawley rat at 2 mg/kg, iv or 10 mg/kg, po; type: ADME, organism-based; conditions: in vivo; outline: as §1
[16] = Volume of distribution at steady state in Sprague-Dawley rat at 2 mg/kg, iv or 10 mg/kg, po; type: ADME, organism-based; conditions: in vivo, read-out: Vdss; outline: as §1
[17] = Cmax in C57 mouse at 2 mg/kg, iv or 10 mg/kg, po; type: ADME, organism-based; conditions: in vivo; outline: as §1
[18] = Clearance in Sprague-Dawley rat at 2 mg/kg, iv or 10 mg/kg, po; type: ADME, organism-based; conditions: in vivo; outline: as §1
[19] = Cmax in cynomolgus monkey at 2 mg/kg, iv or 10 mg/kg, po; type: ADME, organism-based, Macaca fascicularis; conditions: in vivo; outline: as §1
Cathepsin S [20] = molecular target: Cathepsin S (Mus musculus, UniProt O70370); test: Inhibition of mouse cathepsin S
[21] = Clearance in cynomolgus monkey at 2 mg/kg, iv or 10 mg/kg, po; type: ADME, organism-based, Macaca fascicularis; conditions: in vivo; outline: as §1
[22] = Oral bioavailability in cynomolgus monkey at 2 mg/kg, iv or 10 mg/kg, po; type: ADME, organism-based, Macaca fascicularis; conditions: in vivo; outline: as §1
[23] = Volume of distribution at steady state in cynomolgus monkey at 2 mg/kg, iv or 10 mg/kg, po; type: ADME, organism-based, Macaca fascicularis; conditions: in vivo, read-out: Vdss; outline: as §1

Sequence of Procathepsin L (P07711 whole entry): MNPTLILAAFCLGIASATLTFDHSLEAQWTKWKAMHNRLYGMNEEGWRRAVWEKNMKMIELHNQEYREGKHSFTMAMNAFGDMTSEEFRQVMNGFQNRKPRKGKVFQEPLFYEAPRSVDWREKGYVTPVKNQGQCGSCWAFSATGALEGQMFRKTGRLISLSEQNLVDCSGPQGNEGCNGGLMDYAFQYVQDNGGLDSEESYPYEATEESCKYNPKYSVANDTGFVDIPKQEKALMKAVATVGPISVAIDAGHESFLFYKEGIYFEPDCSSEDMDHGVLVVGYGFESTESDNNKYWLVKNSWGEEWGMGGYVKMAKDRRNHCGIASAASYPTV
T2 sequence (P25774 whole entry): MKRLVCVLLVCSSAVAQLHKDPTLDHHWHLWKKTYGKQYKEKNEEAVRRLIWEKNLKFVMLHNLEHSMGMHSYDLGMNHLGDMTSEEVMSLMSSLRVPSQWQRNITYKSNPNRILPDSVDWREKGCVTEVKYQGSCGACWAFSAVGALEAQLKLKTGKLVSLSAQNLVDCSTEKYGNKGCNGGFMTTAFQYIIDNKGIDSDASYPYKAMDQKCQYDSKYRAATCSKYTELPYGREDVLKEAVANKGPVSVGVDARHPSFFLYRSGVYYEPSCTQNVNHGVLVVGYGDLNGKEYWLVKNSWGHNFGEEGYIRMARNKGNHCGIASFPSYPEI
Sequence of Cathepsin S (Mus musculus, UniProt O70370) (O70370 whole entry): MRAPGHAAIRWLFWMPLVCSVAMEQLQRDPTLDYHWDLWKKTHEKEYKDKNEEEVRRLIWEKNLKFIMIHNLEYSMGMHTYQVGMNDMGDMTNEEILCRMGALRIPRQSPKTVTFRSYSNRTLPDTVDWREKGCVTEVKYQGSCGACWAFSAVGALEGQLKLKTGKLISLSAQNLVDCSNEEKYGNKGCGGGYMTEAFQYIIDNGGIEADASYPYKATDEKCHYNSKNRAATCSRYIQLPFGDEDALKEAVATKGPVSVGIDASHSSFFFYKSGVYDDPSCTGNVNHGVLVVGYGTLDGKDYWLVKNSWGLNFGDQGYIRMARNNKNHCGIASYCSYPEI

SMILES	IC50 (Procathepsin L) [nM]	IC50 (Cathepsin L2) [nM]	IC50 (Cathepsin B) [nM]	concentration (Plasma) [µM]	Kp [7]	concentration (Spleen) [µM]	IC50 (Cathepsin S [8]) [nM]	IC50 (Cathepsin S [9]) [nM]	IC50 (Cathepsin K) [nM]	pKa [12]	other results
Cn1cnc2c(C#N)nc(-c3ccc(OCCC4CCNCC4)c(C(F)(F)F)c3)cc21	> 10000	> 10000	> 10000								Stability [1]: Stable; Stability (Liver microsomes [2]): Stable; Stability (Liver microsomes [3]): Stable
CN(C)CCCOc1ccc(-c2cc3c(ncn3C)c(C#N)n2)cc1C(F)(F)F	> 10000	> 10000	> 10000								concentration at 4 h [4]: 0.094 µM; concentration at 4 h [5]: 2.43 µM; Kp at 4 h [6]: 26
CCN1CCN(CCCOc2ccc(-c3cc4c(ncn4C)c(C#N)n3)cc2C(F)(F)F)CC1	> 10000	> 10000	> 10000	0.09	51	4.57					
CN1CCC(CCOc2ccc(-c3cc4c(ncn4C)c(C#N)n3)cc2C(F)(F)F)CC1	> 10000	> 10000	> 10000				10	7.9			
CN(C)C(=O)CN1CCC(CCOc2ccc(-c3cc4c(ncn4C)c(C#N)n3)cc2C(F)(F)F)CC1	> 10000	> 10000	> 10000	1.03	11.4	11.7	22		407	7.5	bioavailability [10]: 62%; Cmax [11]: 13.4 ng/mL; clearance [13]: 79.4 mL/min/kg; Vd [14]: 6.17 L/kg; bioavailability [15]: 8.93%; Vd [16]: 9.8 L/kg; Cmax [17]: 296 ng/mL; clearance [18]: 93.5 mL/min/kg
Cc1noc(C)c1CN1CCC(CCOc2ccc(-c3cc4c(ncn4C)c(C#N)n3)cc2C(F)(F)F)CC1	> 10000	> 10000	> 10000	3.4	5.8	19.6	12	3.3	288	7.9	
Cn1cnc2c(C#N)nc(-c3ccc(OCCC4CCN(Cc5ncco5)CC4)c(C(F)(F)F)c3)cc21	> 10000	> 10000	> 10000	6.61	1.9	12.5	39	7.9	708	6.3	bioavailability [10]: 112%; Cmax [11]: 9.64 ng/mL; Cmax [19]: 234 ng/mL; IC50 (Cathepsin S [20]): 1.6 nM; clearance [21]: 10 mL/min/kg; clearance [13]: 13.9 mL/min/kg; Vd [14]: 1.48 L/kg; bioavailability [22]: 9%; Vd [23]: 0.6 L/kg; bioavailability [15]: 3.6%; Vd [16]: 2.43 L/kg; Cmax [17]: 3160 ng/mL; clearance [18]: 73.8 mL/min/kg
Cc1nnc(CN2CCC(CCOc3ccc(-c4cc5c(ncn5C)c(C#N)n4)cc3C(F)(F)F)CC2)o1	> 10000	> 10000	> 10000	6.37	2.9	18.2	123	14.1	813	5.6	
Cc1noc(CN2CCC(CCOc3ccc(-c4cc5c(ncn5C)c(C#N)n4)cc3C(F)(F)F)CC2)n1	> 10000	> 10000	> 10000	5.66	0.7	4.09	294	18.6	1150	5.3	
CC(=O)N1CCC(CCOc2ccc(-c3cc4c(ncn4C)c(C#N)n3)cc2C(F)(F)F)CC1	> 10000	> 10000	> 10000				235	13	1910		
Cn1cnc2c(C#N)nc(-c3ccc(OCCC4CCN(S(C)(=O)=O)CC4)c(C(F)(F)F)c3)cc21	> 10000	> 10000	> 10000				353	27	2340		
